# Columns and labels:
# IRE1β* RNase = IRE1β* RNase (Homo sapiens, UniProt Q76MJ5); assay: fluorescence-quenched XBP1 mini-substrate RNase assay, IRE1β*; type: biochemical
# In short: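 Recombinant IRE1β* RNase cleaves a FRET-quenched XBP1 mini-substrate, monitored in real time as a fluorescence increase. Activation is tested at a low, mainly monomeric IRE1β* concentration and inhibition at a higher, dimer-containing concentration. Initial cleavage rates are compared with DMSO. IC50 values are mean ± SEM, n=3. Selectivity is the IRE1α* RNase IC50 divided by the IRE1β* RNase IC50.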
# IRE1α* RNase = IRE1α* RNase (Homo sapiens, UniProt O75460); assay: fluorescence-quenched XBP1 mini-substrate RNase assay, IRE1α*; type: biochemical; conditions: read-out: IRE1α RNase IC50, mean ± SEM, n=3
# In short: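 IRE1α* RNase activity was followed in vitro as the real-time rise in fluorescence on cleavage of a FRET-quenched XBP1 mini-substrate. IC50 was taken from inhibition curves, mean ± SEM, n=3. Selectivity is the IRE1α RNase IC50 divided by the IRE1β RNase IC50, for each inhibitor.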
# IRE1β* RNase, sequence (Q76MJ5 452-926 limits assumed): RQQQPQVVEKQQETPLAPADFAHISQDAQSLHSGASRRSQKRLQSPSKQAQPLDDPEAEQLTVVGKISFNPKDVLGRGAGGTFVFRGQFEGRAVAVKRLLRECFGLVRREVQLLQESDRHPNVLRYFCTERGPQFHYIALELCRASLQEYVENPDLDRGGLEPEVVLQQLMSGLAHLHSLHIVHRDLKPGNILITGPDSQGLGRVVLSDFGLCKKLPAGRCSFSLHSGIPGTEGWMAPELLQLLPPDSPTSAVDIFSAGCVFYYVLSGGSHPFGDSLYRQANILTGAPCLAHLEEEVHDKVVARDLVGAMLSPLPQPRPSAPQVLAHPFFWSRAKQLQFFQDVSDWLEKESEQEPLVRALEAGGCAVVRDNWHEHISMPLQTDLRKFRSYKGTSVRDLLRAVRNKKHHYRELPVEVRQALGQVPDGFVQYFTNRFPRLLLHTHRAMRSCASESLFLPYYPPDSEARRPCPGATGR
# IRE1α* RNase, sequence (O75460 465-977 limits assumed): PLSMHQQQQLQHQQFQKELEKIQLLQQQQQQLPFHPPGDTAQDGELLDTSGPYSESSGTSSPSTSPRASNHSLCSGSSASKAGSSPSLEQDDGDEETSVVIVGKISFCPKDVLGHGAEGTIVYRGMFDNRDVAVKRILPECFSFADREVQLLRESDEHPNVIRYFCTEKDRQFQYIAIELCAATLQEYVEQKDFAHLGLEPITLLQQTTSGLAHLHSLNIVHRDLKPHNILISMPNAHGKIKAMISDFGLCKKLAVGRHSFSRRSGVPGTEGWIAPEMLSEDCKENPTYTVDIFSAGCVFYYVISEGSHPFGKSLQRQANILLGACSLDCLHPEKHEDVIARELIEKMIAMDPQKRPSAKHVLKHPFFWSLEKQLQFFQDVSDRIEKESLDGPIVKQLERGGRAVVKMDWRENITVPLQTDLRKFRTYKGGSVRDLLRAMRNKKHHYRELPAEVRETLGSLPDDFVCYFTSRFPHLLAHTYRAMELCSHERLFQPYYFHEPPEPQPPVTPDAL
SMILES,"rate of XBP1 mini-substrate cleavage relative to the apo form (IRE1β* RNase; Low [IRE1β*] (mainly monomeric), RNase activation)",IC50 (IRE1α* RNase),effect on ability to cleave the XBP1 mini-substrate (IRE1β* RNase; High [IRE1β*] (RNase active dimer)),IRE1β RNase Selectivity (Fold) (IRE1β* RNase; IRE1α* RNase IC50 divided by IRE1β* RNase IC50),"IC50 (IRE1β* RNase; read-out: IRE1β RNase IC50, mean ± SEM, n=3, XBP1 mini-substrate)"
O=C(Nc1c[nH]nc1-c1nc2ccc(CN3CCOCC3)cc2[nH]1)NC1CC1 [AT9283],12 fold,,,,
Cc1ccc2c(NS(=O)(=O)c3ccccc3Cl)cccc2c1Oc1ncccc1-c1ccnc(N[C@H]2CCCNC2)n1 [compound 1],,5 ± 2.3 nM,almost complete loss in its ability to cleave the XBP1 mini-substrate,0.09 Fold,55 ± 5 nM
